Reference: ChEMBL document CHEMBL1129609, “Synthesis and antiviral activity evaluation of some new aminoadamantane derivatives. 2” (1996)
In brackets after ≈: the same amount, converted by molar mass.

Assays:
[1] = system: CCRF-CEM; test: Antiviral activity of compound was tested against viability virus infected CEM cell lines.; type: functional; settings: Homo sapiens
[2] = system: CCRF-CEM; test: Antiviral activity of compound were tested against HIV-2 virus infected CEM cell lines.; type: functional; settings: Homo sapiens
[3] = system: Human alphaherpesvirus 1; test: Antiviral activity against HSV-1 virus infected HEF cell lines.; type: functional
Summary of the method: (§1)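 Human embryonic fibroblasts, from embryonic lung or embryonic skin-muscle, infected with the virus. Endpoint is the minimum inhibitory concentration that reduces virus-induced cytopathicity by 50%. Values are averages of at least two separate experiments.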

[4] = system: Human alphaherpesvirus 2; test: Antiviral activity against HSV-2 virus infected HEF cell lines.; type: functional; summary of the method: as §1
[5] = system: Human alphaherpesvirus 1; test: Antiviral activity against TK-HSV-1 virus infected HEF cell lines.; type: functional; summary of the method: as §1
[6] = system: HEF; test: Antiviral activity of compound was tested against morphology virus infected HEF cell lines.; type: functional; settings: Homo sapiens
[7] = system: Vaccinia virus; test: Antiviral activity against vaccinia virus infected HEF cell lines.; type: functional; settings: Orthopoxvirus vaccinia; summary of the method: as §1
[8] = system: HEL; test: Antiviral activity of compound was tested against proliferation virus infected HEL cell lines.; type: functional; settings: Homo sapiens
[9] = system: HeLa; test: Antiviral activity of compound was tested against morphology virus infected HeLa cell lines.; type: functional; settings: Homo sapiens
[10] = system: HeLa; test: Antiviral activity of compound was tested against polio-1 virus infected HeLa cell lines.; type: functional; settings: Homo sapiens
Summary of the method: (§2)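 Vero (African green monkey kidney), HeLa (human epithelial) or HEL (human embryonic lung) cell monolayers infected with the virus. Readout is the minimum inhibitory concentration that reduces virus-induced cytopathicity by 50%. Values are averages of at least two separate experiments.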

[11] = system: HeLa; test: Antiviral activity of compound was tested against stomatitis virus infected HeLa cell lines.; type: functional; settings: Homo sapiens; summary of the method: as §2
[12] = system: HEL; test: Antiviral activity of compound was tested against HCMV virus infected HEL cell lines.; type: functional; settings: Homo sapiens; summary of the method: as §2
[13] = system: HEL; test: Antiviral activity of compound was tested against TK+VZV virus infected HEL cell lines.; type: functional; settings: Homo sapiens; summary of the method: as §2
[14] = system: HEL; test: Antiviral activity of compound was tested against TK-VZV virus infected HEL cell lines.; type: functional; settings: Homo sapiens; summary of the method: as §2
[15] = system: HeLa; test: Antiviral activity of compound was tested against Coxsackie B4 virus infected HeLa cell lines.; type: functional; settings: Homo sapiens; summary of the method: as §2
[16] = system: MDCK; test: Antiviral activity tested against influenza A,H1N1 virus infected MDCK cell lines.; type: functional; settings: Canis lupus familiaris
[17] = system: MDCK; test: Antiviral activity of compound was tested against influenza A,H3N2 virus infected MDCK cell lines.; type: functional; settings: Canis lupus familiaris
[18] = system: MDCK; test: Antiviral activity of compound was tested against influenza […] virus infected MDCK cell lines; type: functional; settings: Canis lupus familiaris
[19] = system: MDCK; test: Antiviral activity of compound was tested against morphology virus infected MDCK cell lines.; type: functional; settings: Canis lupus familiaris
[20] = system: Vero; test: Antiviral activity of compound was tested against sindbis virus infected vero cell lines.; type: functional; settings: Chlorocebus sabaeus; summary of the method: as §2
[21] = system: Vero; test: Antiviral activity of compound were tested against semliki forest virus infected vero cell lines.; type: functional; settings: Chlorocebus sabaeus; summary of the method: as §2
[22] = system: Vero; test: Antiviral activity of compound was tested against Coxsackie B4 virus infected vero cell lines.; type: functional; settings: Chlorocebus sabaeus; summary of the method: as §2
[23] = system: Vero; test: Antiviral activity of compound was tested against parainfluenza 3,[…] virus infected Vero cell lines.; type: functional; settings: Chlorocebus sabaeus; summary of the method: as §2
[24] = system: Vero; test: Antiviral activity of compound was tested against reo1 virus infected vero cell lines.; type: functional; settings: Chlorocebus sabaeus; summary of the method: as §2
[25] = Antiviral activity against influenza A,H2N2 virus infected MDCK cell lines.; type: functional
[26] = system: Vero; test: Antiviral activity of compound was tested against morphology virus infected Vero cell lines.; type: functional; settings: Chlorocebus sabaeus
[27] = system: CCRF-CEM; test: Antiviral activity of compound was tested against HIV-1 virus infected CEM cell lines.; type: functional; settings: Homo sapiens
[28] = system: Vesicular stomatitis virus; test: Antiviral activity against vesicular stomatitis virus infected HEF cell lines.; type: functional; summary of the method: as §1
[29] = system: Human immunodeficiency virus 2; test: Antiviral activity against HIV-2 virus infected CEM cell lines.; type: functional, CCRF-CEM
[30] = system: HEF; test: Antiviral activity of compound was tested against vaccinia virus infected HEF cell lines.; type: functional; settings: Homo sapiens; summary of the method: as §1
[31] = system: Human respirovirus 3; test: Antiviral activity against parainfluenza 3 virus infected Vero cell lines.; type: functional; summary of the method: as §2
[32] = system: HEF; test: Antiviral activity of compound was tested against vesicular virus infected HEF cell lines.; type: functional; settings: Homo sapiens; summary of the method: as §1

| SMILES | MIC50 [1] [µg/mL] | MIC50 [3] [µg/mL] | MIC50 [4] [µg/mL] | MIC50 [5] [µg/mL] | MIC50 [6] [µg/mL] | MIC50 [8] [µg/mL] | MIC50 [9] [µg/mL] | MIC50 [10] [µg/mL] | MIC50 [11] [µg/mL] | MIC50 [12] [µg/mL] | MIC50 [13] [µg/mL] | MIC50 [14] [µg/mL] | MIC50 [15] [µg/mL] | MIC50 [16] [µg/mL] | MIC50 [17] [µg/mL] | MIC50 [18] [µg/mL] | MIC50 [19] [µg/mL] | MIC50 [20] [µg/mL] | MIC50 [21] [µg/mL] | MIC50 [22] [µg/mL] | further results |
| --- | --- | --- | --- | --- | --- | --- | --- | --- | --- | --- | --- | --- | --- | --- | --- | --- | --- | --- | --- | --- | --- |
| CN1CCOCC12C1CC3CC(C1)CC2C3 (stereo unspecified) | > 200 | > 400 | > 400 | > 400 | > 400 | > 50 | > 400 | > 400 | > 400 | > 50 | > 50 | > 50 | > 400 | 22 (≈ 99.4 µM) | 53 (≈ 239 µM) | 60 (≈ 271 µM) | > 250 | > 400 | > 400 | > 400 | MIC50 [2]: > 200 µg/mL; MIC50 [7]: > 400 µg/mL; MIC50 [23]: > 400 µg/mL; MIC50 [24]: > 400 µg/mL; MIC50 [25]: 4.3 µg/mL (≈ 19.4 µM); MIC50 [26]: > 400 µg/mL; MIC50 [27]: 158 µg/mL (≈ 714 µM); MIC50 [28]: > 400 µg/mL |
| CN(C)CC1CCCN1C12CC3CC(CC(C3)C1)C2 (stereo unspecified) | > 200 | > 200 | > 200 | > 200 | > 400 | > 50 | > 400 | > 400 | > 400 | > 50 | > 50 | > 50 | > 400 | > 70 | 73 (≈ 278 µM) | 60 (≈ 229 µM) | > 250 | > 400 | > 400 | > 400 | MIC50 [29]: > 200 µg/mL; MIC50 [30]: > 200 µg/mL; MIC50 [31]: > 400 µg/mL; MIC50 [24]: > 400 µg/mL; MIC50 [25]: 32.5 µg/mL (≈ 124 µM); MIC50 [26]: > 400 µg/mL; MIC50 [27]: 115 µg/mL (≈ 438 µM); MIC50 [32]: > 200 µg/mL |
